Experimental data: ChEMBL document CHEMBL3232802, “6-Amino-2,4,5-trimethylpyridin-3-ols: a new general synthetic route and antiangiogenic activity” (2014)

Experiments:
Chorioallantoic membrane [1] = test: Antiangiogenic activity in chicken chorioallantoic membrane assessed as inhibition of VEGF-induced blood vessel formation at 0.01 nmol […] measured after 3 days; assay type: functional, cell membranes; conditions: Gallus gallus
Chorioallantoic membrane [2] = test: Antiangiogenic activity in chicken chorioallantoic membrane assessed as inhibition of VEGF-induced blood vessel formation treated 30 mins before VEGF addition measured after 3 days; assay type: functional; conditions: Gallus gallus
Chorioallantoic membrane [3] = test: Antiangiogenic activity in human A549 cells inoculated chicken chorioallantoic membrane assessed as inhibition of blood vessel formation at 0.01 pmol after 3 days; assay type: functional, Gallus gallus
How it was run: (§1)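 A549 lung cancer cells (2 × 10⁶ cells/CAM) in Matrigel inoculated onto CAM instead of VEGF, then compound at varied doses; three days at 37 °C, 55% humidity. Vessel branch points within tumor region counted double-blind by two observers; mean ± S.E.M.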

Chorioallantoic membrane [4] = test: Antiangiogenic activity in human A549 cells inoculated chicken chorioallantoic membrane assessed as inhibition of blood vessel formation at 0.1 pmol after 3 days; assay type: functional, Gallus gallus; how it was run: as §1
Chorioallantoic membrane [5] = test: Antiangiogenic activity in human A549 cells inoculated chicken chorioallantoic membrane assessed as inhibition of blood vessel formation at 1 pmol after 3 days; assay type: functional, Gallus gallus; how it was run: as §1
A549 [6] = test: Cytotoxicity against human A549 cells inoculated with chicken chorioallantoic membrane assessed as tumor inhibition at 0.01 pmol after 3 days; assay type: functional
How it was run: (§2)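 A549 cells (2 × 10⁶ cells/CAM) in Matrigel implanted on CAM, then compound at different concentrations; incubated three days at 37 °C, 55% humidity. Tumor mass grown on CAM isolated and weighed; mean ± S.E.M.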

A549 [7] = test: Cytotoxicity against human A549 cells inoculated with chicken chorioallantoic membrane assessed as tumor inhibition at 0.1 pmol after 3 days; assay type: functional; how it was run: as §2
A549 [8] = test: Cytotoxicity against human A549 cells inoculated with chicken chorioallantoic membrane assessed as tumor inhibition at 1 pmol after 3 days; assay type: functional; how it was run: as §2
Chorioallantoic membrane [9] = test: Antiangiogenic activity in human A549 cells inoculated chicken chorioallantoic membrane assessed as inhibition of blood vessel formation after 3 days; assay type: functional, cell-based; conditions: Gallus gallus; how it was run: as §1
A549 [10] = test: Cytotoxicity against human A549 cells inoculated with chicken chorioallantoic membrane assessed as tumor inhibition after 3 days; assay type: functional, cell-based; how it was run: as §2

In the case of `Cc1nc(NCc2ccccc2)c(C)c(C)c1O`, the inhibition (Chorioallantoic membrane [1]) is reported as 56.7%.

With `Cc1nc(N)c(C)c(C)c1O` the inhibition (Chorioallantoic membrane [1]) was 80.9%, the ID50 (Chorioallantoic membrane [2]) was 3.2 pg and the inhibition (Chorioallantoic membrane [2]) was “Dose-dependent effect”. For the same compound, the “inhibition (INH)” value (Chorioallantoic membrane [3]) was 16.6%, the “inhibition (INH)” value (Chorioallantoic membrane [4]) was 18% and the “inhibition (INH)” value (Chorioallantoic membrane [5]) was 20.7%. The “inhibition (INH)” value (A549 [6]) was 20.5%, the “inhibition (INH)” value (A549 [7]) was 25.2% and the “inhibition (INH)” value (A549 [8]) was 27.4%. For the same compound, the inhibition (Chorioallantoic membrane [9]) was “Dose-dependent effect” and the inhibition (A549 [10]) was “Dose-dependent effect”.

For `Cc1nc(Nc2ccccc2C(C)C)c(C)c(C)c1O`, the inhibition (Chorioallantoic membrane [1]) was 55.3%.

`Cc1nc(NCCCO)c(C)c(C)c1O` showed an inhibition (Chorioallantoic membrane [1]) of 46.3%.

Compound `Cc1nc(NC2CCCCC2)c(C)c(C)c1O` has an inhibition (Chorioallantoic membrane [1]) of 36.8%.

Work on `CCCCCCNc1nc(C)c(O)c(C)c1C` yielded an inhibition (Chorioallantoic membrane [1]) of 53.7%.

In the case of `Cc1nc(N2CCCC2)c(C)c(C)c1O`, the inhibition (Chorioallantoic membrane [1]) is reported as 69.5%.

For `CN(C)c1ccc(/C=C2\C(=O)Nc3ccccc32)cc1`, the inhibition (Chorioallantoic membrane [1]) was 70.5%, the ID50 (Chorioallantoic membrane [2]) was 10.5 pg and the inhibition (Chorioallantoic membrane [2]) was “Dose-dependent effect”. The “inhibition (INH)” value (Chorioallantoic membrane [3]) was 20.8%, the “inhibition (INH)” value (Chorioallantoic membrane [4]) was 25.1% and the “inhibition (INH)” value (Chorioallantoic membrane [5]) was 36.2%. The “inhibition (INH)” value (A549 [6]) was 16.2%, the “inhibition (INH)” value (A549 [7]) was 23.4% and the “inhibition (INH)” value (A549 [8]) was 26.8%. For the same compound, the inhibition (Chorioallantoic membrane [9]) was “Dose-dependent effect” and the inhibition (A549 [10]) was “Dose-dependent effect”.

With `Cc1nc(Nc2ccc([N+](=O)[O-])cc2)c(C)c(C)c1O` the inhibition (Chorioallantoic membrane [1]) was 75%, the ID50 (Chorioallantoic membrane [2]) was 4.4 pg and the inhibition (Chorioallantoic membrane [2]) was “Dose-dependent effect”. The “inhibition (INH)” value (Chorioallantoic membrane [3]) was 19.9%, the “inhibition (INH)” value (Chorioallantoic membrane [4]) was 25.6% and the “inhibition (INH)” value (Chorioallantoic membrane [5]) was 34.5%. For the same compound, the “inhibition (INH)” value (A549 [6]) was 25.3%, the “inhibition (INH)” value (A549 [7]) was 44.4% and the “inhibition (INH)” value (A549 [8]) was 50.1%. For the same compound, the inhibition (Chorioallantoic membrane [9]) was “Dose-dependent effect” and the inhibition (A549 [10]) was “Dose-dependent effect”.

`Cc1nc(Nc2ccccc2)c(C)c(C)c1O` was tested, and the inhibition (Chorioallantoic membrane [1]) was 69.4%.

`Cc1nc(Nc2ccc(Br)cc2)c(C)c(C)c1O` was tested, and the inhibition (Chorioallantoic membrane [1]) was 61.7%.

`Cc1nc(N2CCOCC2)c(C)c(C)c1O` gave an inhibition (Chorioallantoic membrane [1]) of 59%.

In the case of `Cc1nc(N(C)c2ccccn2)c(C)c(C)c1O`, the inhibition (Chorioallantoic membrane [1]) is reported as 42.2%.

Compound `Cc1nc(NCCCOc2nc(C)c(O)c(C)c2C)c(C)c(C)c1O` has an inhibition (Chorioallantoic membrane [1]) of 67.3%.

In the case of `Cc1nc(-n2cccc2)c(C)c(C)c1O`, the inhibition (Chorioallantoic membrane [1]) is reported as 44%.

`CCCCCCCCCCCCCCCCNc1nc(C)c(O)c(C)c1C` was tested, and the inhibition (Chorioallantoic membrane [1]) was 30.1%.

Compound `Cc1nc(N2CCN(C)CC2)c(C)c(C)c1O` has an inhibition (Chorioallantoic membrane [1]) of 24.7%.

Compound `Cc1nc(N(c2ccccc2)c2ccccc2)c(C)c(C)c1O` has an inhibition (Chorioallantoic membrane [1]) of 65.4%.

`Cc1nc(Nc2ccc3c(c2)OCO3)c(C)c(C)c1O` showed an inhibition (Chorioallantoic membrane [1]) of 62.4%.
